Values after ≈ are worked out from the molar mass of the structure shown. Active and inactive are the calls of the source. No cut-off for these calls is given here.
Key:
Pseudomonas aeruginosa [1] = experiment: Antibacterial activity against Pseudomonas aeruginosa after 8 to 12 hrs by colorimetric microdilution broth technique; assay type: functional
Method in brief: (§1)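 Broth microdilution in RPMI1640. Bacterial suspension in RPMI1640 is mixed with 1% Alamar Blue. Sample dissolved in DMSO at 25 mg/ml (stock) is added to the first row, then serially diluted two-fold down the plate to 128-fold. Plates are incubated at 37 °C for 8–12 h. MIC is the lowest concentration preventing the Alamar Blue change from blue to red. At least three repeats.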

Staphylococcus aureus [2] = experiment: Antibacterial activity against Staphylococcus aureus TISTR517 after 8 to 12 hrs by colorimetric microdilution broth technique; assay type: functional; method in brief: as §1
Bacillus subtilis [3] = experiment: Antibacterial activity against Bacillus subtilis after 8 to 12 hrs by colorimetric microdilution broth technique; assay type: functional; method in brief: as §1
Enterococcus faecalis [4] = experiment: Antibacterial activity against Enterococcus faecalis TISTR459 after 8 to 12 hrs by colorimetric microdilution broth technique; assay type: functional
Method in brief: (§2)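 Broth microdilution with a colorimetric read-out. Bacteria were suspended in RPMI1640 with 1% Alamar Blue. Compound was dissolved in DMSO as a 25 mg/ml stock and added to the first row, then serially halved to a 128-fold final dilution. Plates were incubated at 37 °C for 8–12 h. MIC was the lowest concentration preventing the blue-to-red indicator change. Each assay was run at least three times.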

Shigella sonnei [5] = experiment: Antibacterial activity against Shigella sonnei after 8 to 12 hrs by colorimetric microdilution broth technique; assay type: functional; method in brief: as §1
Staphylococcus aureus [6] = experiment: Antibacterial activity against methicillin-resistant Staphylococcus aureus ATCC 43300 after 8 to 12 hrs by colorimetric microdilution broth technique; assay type: functional; method in brief: as §2
Enterococcus faecalis [7] = experiment: Antibacterial activity against vancomycin-resistant Enterococcus faecalis ATCC 51299 after 8 to 12 hrs by colorimetric microdilution broth technique; assay type: functional; method in brief: as §2
Salmonella typhi [8] = experiment: Antibacterial activity against Salmonella typhi after 8 to 12 hrs by colorimetric microdilution broth technique; assay type: functional, Salmonella enterica subsp. enterica serovar Typhi; conditions: Salmonella enterica; method in brief: as §2
Pseudomonas aeruginosa [9] = experiment: Antibacterial activity against Pseudomonas aeruginosa at up to 300 ug/ml after 8 to 12 hrs by colorimetric microdilution broth technique; assay type: functional, organism-based; method in brief: as §1
Bacillus subtilis [10] = experiment: Antibacterial activity against Bacillus subtilis at up to 300 ug/ml after 8 to 12 hrs by colorimetric microdilution broth technique; assay type: functional, organism-based; method in brief: as §1
Salmonella typhi [11] = experiment: Antibacterial activity against Salmonella typhi at up to 300 ug/ml after 8 to 12 hrs by colorimetric microdilution broth technique; assay type: functional, organism-based; conditions: Salmonella enterica subsp. enterica serovar Typhi; method in brief: as §2
Staphylococcus aureus [12] = experiment: Antibacterial activity against Staphylococcus aureus TISTR517 at up to 300 ug/ml after 8 to 12 hrs by colorimetric microdilution broth technique; assay type: functional, organism-based; method in brief: as §1
Shigella sonnei [13] = experiment: Antibacterial activity against Shigella sonnei at up to 300 ug/ml after 8 to 12 hrs by colorimetric microdilution broth technique; assay type: functional, organism-based; method in brief: as §1
Enterococcus faecalis [14] = experiment: Antibacterial activity against vancomycin-resistant Enterococcus faecalis ATCC 51299 at up to 300 ug/ml after 8 to 12 hrs by colorimetric microdilution broth technique; assay type: functional, organism-based; method in brief: as §2
Enterococcus faecalis [15] = experiment: Antibacterial activity against Enterococcus faecalis TISTR459 at up to 300 ug/ml after 8 to 12 hrs by colorimetric microdilution broth technique; assay type: functional, organism-based; method in brief: as §1

| SMILES | MIC (Pseudomonas aeruginosa [1]) [µg/mL] | MIC (Staphylococcus aureus [2]) [µg/mL] | MIC (Bacillus subtilis [3]) [µg/mL] | MIC (Enterococcus faecalis [4]) [µg/mL] | MIC (Shigella sonnei [5]) [µg/mL] | MIC (Staphylococcus aureus [6]) [µg/mL] | MIC (Enterococcus faecalis [7]) [µg/mL] | MIC (Salmonella typhi [8]) [µg/mL] | MIC (Pseudomonas aeruginosa [9]) | MIC (Bacillus subtilis [10]) | MIC (Salmonella typhi [11]) | MIC (Staphylococcus aureus [12]) | MIC (Shigella sonnei [13]) | MIC (Enterococcus faecalis [14]) | MIC (Enterococcus faecalis [15]) |
| --- | --- | --- | --- | --- | --- | --- | --- | --- | --- | --- | --- | --- | --- | --- | --- |
| CN[C@H](CC(C)C)C(=O)N[C@H]1C(=O)N[C@@H](CC(N)=O)C(=O)N[C@H]2C(=O)N[C@H]3C(=O)N[C@H](C(=O)N[C@H](C(=O)O)c4cc(O)cc(O)c4-c4cc3ccc4O)[C@H](O)c3ccc(c(Cl)c3)Oc3cc2cc(c3O[C@@H]2O[C@H](CO)[C@@H](O)[C@H](O)[C@H]2O[C@H]2C[C@](C)(N)[C@H](O)[C@H](C)O2)Oc2ccc(cc2Cl)[C@H]1O [VANCOMYCIN] | 2.34 (≈ 1.61 µM) | 9.37 (≈ 6.47 µM) | 2.34 (≈ 1.61 µM) | 9.38 (≈ 6.47 µM) | 2.34 (≈ 1.61 µM) | < 2.34 | 2.34 (≈ 1.61 µM) | 2.34 (≈ 1.61 µM) |  |  |  |  |  |  |  |
| CN(C)c1ccc(/C=C/c2ccc3ccccc3[n+]2C)cc1.[I-] | 300 | 18.8 | 9.37 | 18.8 | 4.68 | 9.37 | 4.68 | 300 |  |  |  |  |  |  |  |
| CCOc1ccc(/C=C/c2ccc3ccccc3[n+]2C)cc1.COc1ccc(S(=O)(=O)[O-])cc1 |  |  | 18.8 | 75 | 150 | 2.34 | 18.8 |  |  |  |  |  |  |  |  |
| CCOc1ccc(/C=C/c2ccc3ccccc3[n+]2C)cc1.O=S(=O)([O-])c1ccc(Cl)cc1 |  |  | 75 | 75 | 300 | 2.34 | 150 |  |  |  |  |  |  |  |  |
| CCOc1ccc(/C=C/c2ccc3ccccc3[n+]2C)cc1.Nc1ccc(S(=O)(=O)[O-])cc1 [listing 1 of 2 here] |  | 37.5 | 37.5 | 37.5 | 75 | 4.68 | 75 | 75 |  |  |  |  |  |  |  |
| CCOc1ccc(/C=C/c2ccc3ccccc3[n+]2C)cc1.Nc1ccc(S(=O)(=O)[O-])cc1 [listing 2 of 2 here] |  |  |  |  |  |  |  |  | inactive |  |  |  |  |  |  |
| CCOc1ccc(/C=C/c2ccc3ccccc3[n+]2C)cc1.[I-] |  |  | 37.5 | 75 | 150 | 2.34 | 37.5 |  |  |  |  |  |  |  |  |
| CN(C)c1ccc(/C=C/c2ccc3ccccc3[n+]2C)cc1.Nc1ccc(S(=O)(=O)[O-])cc1 | 150 | 75 | 18.8 | 75 | 75 | 2.34 | 18.8 | 75 |  |  |  |  |  |  |  |
| CCOc1ccc(/C=C/c2cccc[n+]2C)cc1.Cc1ccc(S(=O)(=O)[O-])cc1 | 37.5 | 150 | 300 | 150 | 150 | 37.5 | 300 | 150 |  |  |  |  |  |  |  |
| CCOc1ccc(/C=C/c2cccc[n+]2C)cc1.Nc1ccc(S(=O)(=O)[O-])cc1 |  |  |  |  |  |  |  |  | inactive | inactive | inactive | inactive | inactive | inactive | inactive |
| CCOc1ccc(/C=C/c2ccc3ccccc3[n+]2C)cc1.O=S(=O)([O-])c1ccc(Br)cc1 |  |  |  |  |  |  |  |  | inactive |  | inactive |  |  |  |  |
| CCOc1ccc(/C=C/c2cccc[n+]2C)cc1 |  |  |  |  |  |  |  |  | inactive | inactive | inactive | inactive | inactive | inactive | inactive |
| CN(C)c1ccc(/C=C/c2cccc[n+]2C)cc1.O=S(=O)([O-])c1ccc(Br)cc1 |  |  |  |  |  | 75 |  |  |  |  |  |  |  |  |  |
| CN(C)c1ccc(/C=C/c2cccc[n+]2C)cc1.Nc1ccc(S(=O)(=O)[O-])cc1 |  |  |  |  |  |  |  |  | inactive | inactive | inactive | inactive | inactive |  | inactive |
| CCOc1ccc(/C=C/c2ccc3ccccc3[n+]2C)cc1.Cc1ccc(S(=O)(=O)[O-])cc1 |  |  | 9.37 | 37.5 | 150 | 2.34 | 37.5 |  |  |  |  |  |  |  |  |
| CCOc1ccc(/C=C/c2cccc[n+]2C)cc1.COc1ccc(S(=O)(=O)[O-])cc1 |  |  |  |  |  |  |  |  | inactive | inactive | inactive | inactive | inactive | inactive | inactive |
| CN(C)c1ccc(/C=C/c2ccc3ccccc3[n+]2C)cc1.O=S(=O)([O-])c1ccc(Cl)cc1 | 300 | 2.34 | 2.34 | 2.34 | 2.34 | 2.34 | 2.34 | 300 |  |  |  |  |  |  |  |
| CN(C)c1ccc(/C=C/c2ccc3ccccc3[n+]2C)cc1.Cc1ccc(S(=O)(=O)[O-])cc1 | 300 | 2.34 | 2.34 | 2.34 | 2.34 | 2.34 | 2.34 | 300 |  |  |  |  |  |  |  |
| CN(C)c1ccc(/C=C/c2ccc3ccccc3[n+]2C)cc1.COc1ccc(S(=O)(=O)[O-])cc1 |  |  |  |  |  |  |  |  | inactive |  | inactive | inactive |  |  |  |

From ChEMBL document CHEMBL1240464, “Synthesis, structure and in vitro antibacterial activities of new hybrid disinfectants quaternary ammonium compounds: pyridinium and quinolinium stilbene benzenesulfonates” (2010)
